Measurements reported in ChEMBL document CHEMBL1156387, “Novel esters of glaucarubolone as inducers of terminal differentiation of promyelocytic HL-60 cells and inhibitors of 7,12-dimethylbenz[a]anthracene-induced preneoplastic lesion formation in mouse mammary organ culture” (J Nat Prod, 2001).

Key:
HL-60 [1] = experiment: Antiproliferative activity against human HL60 cells assessed as inhibition of [3H]thymidine incorporation after 4 days by liquid scintillation counter; type: functional, cell-based
How it was run: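 HL-60 cells in log phase diluted to 10^5 cells/mL, preincubated 18 h, then exposed to samples in DMSO (final 0.1% v/v; DMSO-only controls) for 4 days. Cells then pulsed with [3H]thymidine (0.5 μCi/mL, 65 Ci/mmol) for 18 h at 37 °C, 5% CO2, harvested onto glass fiber filters, scintillation counted; incorporation per 10^6 cells as % of DMSO control. IC50 from 5–7 concentrations in duplicate.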

HL-60 [2] = experiment: Cytotoxicity against human HL60 cells assessed as loss of membrane integrity after 4 days by trypan blue exclusion assay; type: functional, cell-based; settings: HL-60, 96 h
How it was run: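 After 18 h recovery at 10^5 cells/mL, HL-60 cells were treated 4 days with samples (final DMSO 0.1% v/v). Cells were mixed 1:4 with trypan blue (0.2% w/v in PBS), held at least 5 min at room temperature and counted by hemocytometer. Viability was taken from duplicate samples; IC50 from 5–7 concentrations in duplicate.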

[3] = Inhibition of DMBA-induced preneoplastic lesion formation in a BALB/c mouse mammary organ culture at 2 uM pretreated for 10 days before DMBA-challenge measured after 14 days; type: functional; settings: Mammary gland
How it was run: (§1)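 Female BALB/c mice, 4 weeks old, primed 9 days with estradiol 1 μg plus progesterone 1 mg. Thoracic glands were cultured 10 days with insulin, prolactin, aldosterone and hydrocortisone plus test agent at 2 μM. DMBA 2 μg/mL was given for 24 h on day 3. Regression followed for 14 days in insulin alone. Glands were formalin-fixed and alum carmine-stained. Lesion incidence gave % inhibition versus DMBA control. Toxicity was scored as duct dilation or amorphous disintegration.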

HL-60 [4] = experiment: Selectivity index, ratio of cytotoxic IC50 to antiproliferative IC50 for human HL60 cells; type: functional
How it was run: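 Index = cytotoxic IC50 (trypan blue, 4-day HL-60 exposure) divided by antiproliferative IC50 ([3H]thymidine incorporation), each from dose–response with at least five points.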

HL-60 [5] = experiment: Induction of cell differentiation in human HL60 cells assessed as superoxide anion production after 4 days by NBT reduction assay; type: functional, cell-based; settings: HL-60, 96 h
How it was run: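 Cells diluted to 10^5/mL and recovered overnight were exposed 4 days to samples (0.1% v/v DMSO final). Cell suspension (10^6 cells) was mixed 1:1 with NBT 2 mg/mL plus TPA 1 μg/mL in PBS and held 1 h at 37 °C. Formazan-positive cells were counted microscopically among >200 cells. EC50 from 5–7 concentrations in duplicate; 1α,25-dihydroxyvitamin D3 served as reference.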

[6] = Toxicity in BALB/c mouse mammary organ culture assessed as morphological changes in mammary gland at 2 uM after 10 days; type: tissue-based; settings: ex_vivo, 240 h; how it was run: as §1

SMILES | IC50 (HL-60 [1]) | IC50 (HL-60 [2]) | inhibition at 2 µM [3] | Ratio IC50 (HL-60 [4]) | EC50 (HL-60 [5]) | Activity [6]
CC[C@](O)(CC(=O)O[C@H]1C(=O)O[C@@H]2C[C@H]3C(C)=CC(=O)[C@@H](O)[C@]3(C)[C@H]3[C@]4(O)OC[C@]32[C@@H]1[C@@H](C)[C@H]4O)C(C)C | 9 nM | 13 nM | 44% | 1.5 | 19 nM | Non-toxic
CCC(CC)(CO)C(=O)O[C@H]1C(=O)O[C@@H]2C[C@H]3C(C)=CC(=O)[C@@H](O)[C@]3(C)[C@H]3[C@]4(O)OC[C@]32[C@@H]1[C@@H](C)[C@H]4O | 150 nM | 950 nM | 70% | 6.5 | 500 nM | Non-toxic
CC1=CC(=O)[C@@H](O)[C@]2(C)[C@H]3[C@]4(O)OC[C@]35[C@H]([C@@H](C)[C@H]4O)[C@@H](OC(=O)CC3(O)CCC3)C(=O)O[C@@H]5C[C@@H]12 | 260 nM | 280 nM | 33% | 1.1 | 140 nM | Non-toxic
CC1=CC(=O)[C@@H](O)[C@]2(C)[C@H]3[C@]4(O)OC[C@]35[C@H]([C@@H](C)[C@H]4O)[C@@H](OC(=O)CC(C(C)C)C(C)C)C(=O)O[C@@H]5C[C@@H]12 | 75 nM | 150 nM | 40% | 2 | 55 nM | Non-toxic
CC1=CC(=O)[C@@H](O)[C@]2(C)[C@H]3C4(O)OC[C@@]35[C@@H](C[C@@H]12)OC(=O)C[C@H]5[C@@H](C)[C@H]4O (single isomer, unassigned) [CHAPARRINONE] | 1200 nM | 5000 nM | 25% | 4.3 | 2400 nM | Non-toxic
COC(=O)[C@@]12OC[C@]34[C@H]([C@@H](O)[C@@H]1O)[C@@]1(C)CC(=O)C(O)=C(C)[C@@H]1C[C@H]3OC(=O)[C@H](OC(=O)/C=C(\C)C(C)C)[C@@H]24 [BRUCEANTIN] | 40 nM | 40 nM | 70% | 1 | 20 nM | Non-toxic
CC1=CC(=O)[C@@H](O)[C@@]2(C)[C@H]1CC[C@@]13CO[C@]4(C)[C@@H]1C(=O)O[C@H]4[C@H](O)[C@@H]32 [SAMADERIN B] | 400 nM | > 2000 nM | 0% | >6 | 1000 nM | Non-toxic
